Laboratory results from ChEMBL document CHEMBL3621107, “Ring fusion strategy for synthesis and lead optimization of sulfur-substituted anthra[1,2-c][1,2,5]thiadiazole-6,11-dione derivatives as promising scaffold of antitumor agents” (Eur J Med Chem, 2015).

Key:
Type in all cases: functional
MOLT-4 = assay: Cytotoxicity against human MOLT4 cells after 48 hrs by SRB assay; conditions: MOLT-4, 48 h
Method in brief: (§1)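 Second-stage NCI-60 panel run by the NCI Developmental Therapeutics Program, covering nine tumour subpanels. Five concentrations were tested: 0.01, 0.1, 1, 10 and 100 μM. Percentage growth at each level was plotted against log10 drug concentration. GI50, TGI and LC50 were read from these dose-response curves. Subpanel MID values were divided into the full-panel MID to give selectivity ratios.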

SR = assay: Cytotoxicity against human SR cells after 48 hrs by SRB assay
Method in brief: (§2)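 NCI-60 five-dose study run by NCI DTP at 0.01, 0.1, 1, 10 and 100 µM. Percentage growth at each level was plotted against log10 concentration for each line, and GI50, TGI and LC50 were read from the dose-response curves.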

A549 = assay: Cytotoxicity against human A549 cells after 48 hrs by SRB assay; conditions: A549, 48 h
Method in brief: (§3)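 NCI-60 human tumour cell panel screen, second stage, run by the NCI Developmental Therapeutics Program. Compounds were tested at five concentrations (0.01, 0.1, 1, 10 and 100 μM). Percentage growth was plotted against log10 concentration for each cell line. GI50, TGI and LC50 were taken from these dose-response curves.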

NCI-H460 = assay: Cytotoxicity against human NCI-H460 cells after 48 hrs by SRB assay; conditions: NCI-H460, 48 h; method in brief: as §1
NCI-H522 = assay: Cytotoxicity against human NCI-H522 cells after 48 hrs by SRB assay; conditions: NCI-H522, 48 h; method in brief: as §1
COLO 205 = assay: Cytotoxicity against human COLO205 cells after 48 hrs by SRB assay; conditions: COLO 205, 48 h; method in brief: as §3
HT-29 = assay: Cytotoxicity against human HT-29 cells after 48 hrs by SRB assay; conditions: HT-29, 48 h; method in brief: as §3
SW-620 = assay: Cytotoxicity against human SW620 cells after 48 hrs by SRB assay; conditions: SW-620, 48 h; method in brief: as §2
SF-539 = assay: Cytotoxicity against human SF539 cells after 48 hrs by SRB assay; conditions: SF-539, 48 h; method in brief: as §1
SNB-75 = assay: Cytotoxicity against human SNB75 cells after 48 hrs by SRB assay; conditions: SNB-75, 48 h; method in brief: as §2
U-251 = assay: Cytotoxicity against human U251 cells after 48 hrs by SRB assay; conditions: U-251, 48 h; method in brief: as §2
SK-MEL-5 = assay: Cytotoxicity against human SK-MEL-5 cells after 48 hrs by SRB assay; conditions: SK-MEL-5, 48 h; method in brief: as §1
UACC-257 = assay: Cytotoxicity against human UACC257 cells after 48 hrs by SRB assay; conditions: UACC-257, 48 h; method in brief: as §2
UACC-62 = assay: Cytotoxicity against human UACC62 cells after 48 hrs by SRB assay; conditions: UACC-62, 48 h; method in brief: as §2
IGROV-1 = assay: Cytotoxicity against human IGROV1 cells after 48 hrs by SRB assay; conditions: IGROV-1, 48 h; method in brief: as §3
OVCAR-8 = assay: Cytotoxicity against human OVCAR8 cells after 48 hrs by SRB assay; conditions: OVCAR-8, 48 h; method in brief: as §1
NCI/ADR-RES = assay: Cytotoxicity against human NCI/ADR-RES cells after 48 hrs by SRB assay; method in brief: as §1
SK-OV-3 = assay: Cytotoxicity against human SKOV3 cells after 48 hrs by SRB assay; conditions: SK-OV-3, 48 h; method in brief: as §1
786-0 = assay: Cytotoxicity against human 786-0 cells after 48 hrs by SRB assay; conditions: 786-0, 48 h; method in brief: as §3
RXF 393 = assay: Cytotoxicity against human RXF393 cells after 48 hrs by SRB assay; conditions: RXF 393, 48 h; method in brief: as §1
SN12C = assay: Cytotoxicity against human SN12C cells after 48 hrs by SRB assay; method in brief: as §1
TK-10 = assay: Cytotoxicity against human TK10 cells after 48 hrs by SRB assay; conditions: TK-10, 48 h; method in brief: as §2
UO-31 = assay: Cytotoxicity against human UO31 cells after 48 hrs by SRB assay; conditions: UO-31, 48 h; method in brief: as §2
PC-3 = assay: Cytotoxicity against human PC3 cells after 48 hrs by SRB assay; conditions: PC-3, 48 h; method in brief: as §1
T47D = assay: Cytotoxicity against human T47D cells after 48 hrs by SRB assay; method in brief: as §2
[1] = Cytotoxicity against human colon cancer cells assessed as growth inhibition after 48 hrs by SRB assay; conditions: Cancer cell lines
Method in brief: (§4)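 Values come from the NCI-60 five-dose panel (0.01–100 µM). The subpanel MID is the mean GI50 over the lines of that tumour subpanel. The selectivity ratio is the full-panel MID divided by the subpanel MID; 3–6 is rated moderate and >6 high.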

[2] = Cytotoxicity against human CNS cancer cells assessed as growth inhibition after 48 hrs by SRB assay; conditions: Cancer cell lines
Method in brief: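 NCI-60 five-dose data (0.01–100 μM) were grouped by tumour subpanel. A subpanel mean (MID) of GI50 was computed for the CNS cancer lines. A selectivity ratio was obtained as full-panel MID divided by subpanel MID: 3–6 counts as moderate, >6 as high.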

[3] = Cytotoxicity against human ovarian cancer cells assessed as growth inhibition after 48 hrs by SRB assay; conditions: Cancer cell lines; method in brief: as §4
[4] = Cytotoxicity against human renal cancer cells assessed as growth inhibition after 48 hrs by SRB assay; conditions: Cancer cell lines; method in brief: as §4
[5] = Cytotoxicity against human prostate cancer cells assessed as growth inhibition after 48 hrs by SRB assay; conditions: Cancer cell lines; method in brief: as §4
[6] = read-out: LC50 (the source's name)

`O=C1c2ccccc2C(=O)c2c1cc(Sc1ccccc1Br)c1nsnc21` showed a GI50 (MOLT-4) of 7.21 µM, an LC50 (MOLT-4) of over 50 µM and a TGI (MOLT-4) of 41.2 µM. The GI50 (SR) was 17 µM, the LC50 (SR) was over 50 µM and the TGI (SR) was over 50 µM. For the same molecule, the GI50 (A549) was over 50 µM, the LC50 (concentration killing 50% of cells) (A549) was over 50 µM and the TGI (A549) was over 50 µM. It also gave a GI50 (NCI-H460) of 36.1 µM, an LC50 (concentration killing 50% of cells) (NCI-H460) of over 50 µM and a TGI (NCI-H460) of over 50 µM. For the same molecule, the GI50 (NCI-H522) was 14.9 µM, the LC50 (concentration giving 50% net cell kill) (NCI-H522) was over 50 µM and the TGI (NCI-H522) was over 50 µM. For the same molecule, the GI50 (COLO 205) was over 50 µM, the LC50 (COLO 205) was over 50 µM and the TGI (COLO 205) was over 50 µM. The GI50 (HT-29) was over 50 µM, the LC50 (HT-29) was over 50 µM and the TGI (HT-29) was over 50 µM. The GI50 (SW-620) was 23.6 µM, the LC50 (50% lethal concentration) (SW-620) was over 50 µM and the TGI (SW-620) was over 50 µM. For the same molecule, the GI50 (SF-539) was 10.3 µM, the LC50 (SF-539) was 40.5 µM and the TGI (SF-539) was 20.5 µM. The GI50 (SNB-75) was 14.9 µM, the LC50 (concentration killing 50% of cells) (SNB-75) was over 50 µM and the TGI (SNB-75) was over 50 µM. It also gave a GI50 (U-251) of 10.9 µM, an LC50 (U-251) of over 50 µM and a TGI (U-251) of 31.7 µM. It also gave a GI50 (SK-MEL-5) of 5.08 µM, an LC50 (SK-MEL-5) of 24.3 µM and a TGI (SK-MEL-5) of 11.1 µM. It also gave a GI50 (UACC-257) of 8.56 µM, an LC50 (UACC-257) of over 50 µM and a TGI (UACC-257) of 20.9 µM. The GI50 (UACC-62) was 12 µM, the LC50 (UACC-62) was over 50 µM and the TGI (UACC-62) was 40.8 µM. For the same molecule, the GI50 (IGROV-1) was 19.1 µM, the LC50 (IGROV-1) was over 50 µM and the GI50 (OVCAR-8) was 11.1 µM. The TGI (OVCAR-8) was over 50 µM, the CC50 (OVCAR-8; [6]) was over 50 µM and the GI50 (NCI/ADR-RES) was 10.4 µM. For the same molecule, the LC50 (concentration killing 50% of cells) (NCI/ADR-RES) was over 50 µM, the TGI (NCI/ADR-RES) was 36.9 µM and the GI50 (SK-OV-3) was 21 µM. The LC50 (SK-OV-3) was over 50 µM, the TGI (SK-OV-3) was over 50 µM and the GI50 (786-0) was 11.2 µM. The LC50 (concentration killing 50% of cells) (786-0) was over 50 µM, the TGI (786-0) was 29.7 µM and the GI50 (RXF 393) was 9.14 µM. It also gave an LC50 (concentration killing 50% of cells) (RXF 393) of 42.2 µM, a TGI (RXF 393) of 19.6 µM and a GI50 (SN12C) of 10.5 µM. It also gave a TGI (SN12C) of 39.7 µM, a CC50 (SN12C; [6]) of over 50 µM and a GI50 (TK-10) of 29.7 µM. It also gave an LC50 (concentration killing 50% of cells) (TK-10) of over 50 µM, a TGI (TK-10) of over 50 µM and a GI50 (UO-31) of 14.9 µM. For the same molecule, the LC50 (UO-31) was over 50 µM, the TGI (UO-31) was over 50 µM and the GI50 (PC-3) was 14.8 µM. For the same molecule, the LC50 (concentration killing 50% of cells) (PC-3) was over 50 µM, the TGI (PC-3) was over 50 µM and the GI50 (T47D) was 3.7 µM. The LC50 (concentration killing 50% of cells) (T47D) was over 50 µM, the TGI (T47D) was 18.3 µM and the GI50 [1] was 21.4 µM. For the same molecule, the GI50 [2] was 21.8 µM, the GI50 [3] was 11.2 µM and the GI50 [4] was 14.5 µM. For the same molecule, the GI50 [5] was 18.2 µM.
